Measurements as given in ChEMBL document CHEMBL4689842, “EUbOPEN Chemogenomics Library wave 1” (2021).
Values joined by “and” are separate entries in the source; they are usually repeats but may differ in a detail not shown here. Identical values can stand only once.

Legend:
Type in all cases: toxicity, cell-based
U2OS [1] = assay: Incucyte cell viability with U2OS; settings: human, 10 µM, compound concentration 10 uM; note: filed as whole numbers so only -1 and 0 and 1 occur
Fibroblast [2] = assay: Incucyte cell viability with human fibroblast; settings: 10 µM, compound concentration 10 uM; note: filed as whole numbers so only -1 and 0 and 1 occur
Fibroblast [3] = assay: Multiplex assay against human fibroblast; settings: 1 µM, compound concentration 1 uM
Procedure, shortened: (§1)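 Values for tubulin, mitochondrial-mass and membrane-permeability phenotypes are per cents of cells with healthy nuclei. These cells were identified by CellPathfinder machine-learning gating of live cells that had been stained at seeding with Hoechst33342, BioTracker Green Microtubule Cytoskeleton Dye, MitoTracker Red and Annexin V Alexa Fluor 680 and imaged on a CQ1 microscope at 37°C and 5% CO2 after compound addition. The gating first set Hoechst high-intensity objects apart from normal cells, then split normal cells into healthy, pyknosed or fragmented nuclei, and pyknosed cells into mitotic or apoptotic.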

HEK-293T [4] = assay: Incucyte cell viability with HEK293T; settings: human, 10 µM, compound concentration 10 uM; note: filed as whole numbers so only -1 and 0 and 1 occur
HEK-293T [5] = assay: Multiplex assay against HEK293T; settings: human, 1 µM, compound concentration 1 uM; procedure, shortened: as §1
U2OS [6] = assay: Multiplex assay against U2OS; settings: human, 1 µM, compound concentration 1 uM; procedure, shortened: as §1
[7] = 6 h, replicate number 1, timepoint 6 hours
[8] = 12 h, replicate number 1, timepoint 12 hours
[9] = 18 h, replicate number 1, timepoint 18 hours
[10] = 24 h, replicate number 1, timepoint 24 hours

FC(F)c1nc2ccccc2n1-c1nc(N2CCOCC2)nc(N2CCOCC2)n1 [ZSTK-474]
Growth Rate (U2OS [1]; 0 h, replicate number 1, timepoint 0 hours): 1
Growth Rate (U2OS [1]; [7]): 1
Growth Rate (U2OS [1]; [8]): 1
Growth Rate (U2OS [1]; 12 h, replicate number 2, timepoint 12 hours): 0
Growth Rate (U2OS [1]; [9]): 0
Growth Rate (U2OS [1]; [10]): 0
Growth Rate (Fibroblast [2]; 0 h, replicate number 2, timepoint 0 hours): 0
Growth Rate (Fibroblast [2]; [7]): 0
Growth Rate (Fibroblast [2]; [8]): 0
Growth Rate (Fibroblast [2]; [9]): 0
Growth Rate (Fibroblast [2]; [10]): 0
Population Apoptotic (%) (Fibroblast [3]; 12 h, replicate 1): 75% and 78%
Population Fragmented Nuclei (%) (Fibroblast [3]; 12 h, replicate 1): 31% and 20%
Population Healthy Nuclei (%) (Fibroblast [3]; 12 h, replicate 1): 54% and 67%
Population Hoechst High Intensity Objects (%) (Fibroblast [3]; 12 h, replicate 1): 15% and 11%
Population Mitochondria Different-Phenotype (%) (Fibroblast [3]; 12 h, replicate 1): 3% and 1%
Population Mitotic Cells (%) (Fibroblast [3]; 12 h, replicate 1): 25% and 21%
Population Normal (%) (Fibroblast [3]; 12 h, replicate 1): 84% and 88%
Population Pyknosed Nuclei (%) (Fibroblast [3]; 12 h, replicate 1): 14% and 11%
Total Cell Count (Fibroblast [3]; 12 h, replicate 1): 268 and 222
Population Fragmented Nuclei (%) (Fibroblast [3]; 12 h, replicate 2): 71% and 55%
Population Healthy Nuclei (%) (Fibroblast [3]; 12 h, replicate 2): 26% and 37%
Population Hoechst High Intensity Objects (%) (Fibroblast [3]; 12 h, replicate 2): 40% and 37%
Population Membrane Permeable-Phenotype (%) (Fibroblast [3]; 12 h, replicate 2): 0% and 6%
Population Mitochondria Different-Phenotype (%) (Fibroblast [3]; 12 h, replicate 2): 14% and 26%
Population Mitotic Cells (%) (Fibroblast [3]; 12 h, replicate 2): 100% and 66%
Population Normal (%) (Fibroblast [3]; 12 h, replicate 2): 59% and 62%
Total Cell Count (Fibroblast [3]; 12 h, replicate 2): 88 and 64
Population Apoptotic (%) (Fibroblast [3]; 24 h, replicate 1): 63% and 76%
Population Fragmented Nuclei (%) (Fibroblast [3]; 24 h, replicate 1): 24% and 22%
Population Healthy Nuclei (%) (Fibroblast [3]; 24 h, replicate 1): 61% and 64%
Population Hoechst High Intensity Objects (%) (Fibroblast [3]; 24 h, replicate 1): 12%
Population Membrane Permeable-Phenotype (%) (Fibroblast [3]; 24 h, replicate 1): 3% and 1%
Population Mitotic Cells (%) (Fibroblast [3]; 24 h, replicate 1): 36% and 24%
Population Normal (%) (Fibroblast [3]; 24 h, replicate 1): 87%
Population Pyknosed Nuclei (%) (Fibroblast [3]; 24 h, replicate 1): 14% and 12%
Population Tubulin-Different-Phenotype (%) (Fibroblast [3]; 24 h, replicate 1): 18% and 0%
Total Cell Count (Fibroblast [3]; 24 h, replicate 1): 235 and 226
Population Apoptotic (%) (Fibroblast [3]; 24 h, replicate 2): 0%
Population Fragmented Nuclei (%) (Fibroblast [3]; 24 h, replicate 2): 72% and 63%
Population Healthy Nuclei (%) (Fibroblast [3]; 24 h, replicate 2): 23% and 34%
Population Hoechst High Intensity Objects (%) (Fibroblast [3]; 24 h, replicate 2): 40% and 33%
Population Membrane Permeable-Phenotype (%) (Fibroblast [3]; 24 h, replicate 2): 8% and 7%
Population Mitochondria Different-Phenotype (%) (Fibroblast [3]; 24 h, replicate 2): 8% and 23%
Population Mitotic Cells (%) (Fibroblast [3]; 24 h, replicate 2): 100%
Population Normal (%) (Fibroblast [3]; 24 h, replicate 2): 60% and 66%
Population Pyknosed Nuclei (%) (Fibroblast [3]; 24 h, replicate 2): 3% and 2%
Total Cell Count (Fibroblast [3]; 24 h, replicate 2): 85 and 57
Growth Rate (HEK-293T [4]; [7]): 0
Growth Rate (HEK-293T [4]; [8]): 0
Growth Rate (HEK-293T [4]; [9]): 0
Growth Rate (HEK-293T [4]; [10]): 0
Population Apoptotic (%) (HEK-293T [5]; 12 h, replicate 1): 22% and 20%
Population Fragmented Nuclei (%) (HEK-293T [5]; 12 h, replicate 1): 18% and 14%
Population Healthy Nuclei (%) (HEK-293T [5]; 12 h, replicate 1): 59% and 50%
Population Hoechst High Intensity Objects (%) (HEK-293T [5]; 12 h, replicate 1): 16% and 20%
Population Membrane Permeable-Phenotype (%) (HEK-293T [5]; 12 h, replicate 1): 7% and 5%
Population Mitochondria Different-Phenotype (%) (HEK-293T [5]; 12 h, replicate 1): 6% and 13%
Population Mitotic Cells (%) (HEK-293T [5]; 12 h, replicate 1): 77% and 79%
Population Normal (%) (HEK-293T [5]; 12 h, replicate 1): 83% and 79%
Population Pyknosed Nuclei (%) (HEK-293T [5]; 12 h, replicate 1): 22% and 35%
Total Cell Count (HEK-293T [5]; 12 h, replicate 1): 600 and 593
Population Apoptotic (%) (HEK-293T [5]; 12 h, replicate 2): 18% and 16%
Population Fragmented Nuclei (%) (HEK-293T [5]; 12 h, replicate 2): 5% and 9%
Population Healthy Nuclei (%) (HEK-293T [5]; 12 h, replicate 2): 86% and 85%
Population Membrane Permeable-Phenotype (%) (HEK-293T [5]; 12 h, replicate 2): 4% and 3%
Population Mitotic Cells (%) (HEK-293T [5]; 12 h, replicate 2): 81% and 83%
Population Normal (%) (HEK-293T [5]; 12 h, replicate 2): 90% and 97%
Population Pyknosed Nuclei (%) (HEK-293T [5]; 12 h, replicate 2): 8% and 4%
Total Cell Count (HEK-293T [5]; 12 h, replicate 2): 1084 and 1487
Population Apoptotic (%) (HEK-293T [5]; 24 h, replicate 1): 28% and 17%
Population Fragmented Nuclei (%) (HEK-293T [5]; 24 h, replicate 1): 16% and 15%
Population Healthy Nuclei (%) (HEK-293T [5]; 24 h, replicate 1): 54% and 72%
Population Hoechst High Intensity Objects (%) (HEK-293T [5]; 24 h, replicate 1): 19% and 13%
Population Membrane Permeable-Phenotype (%) (HEK-293T [5]; 24 h, replicate 1): 8%
Population Mitotic Cells (%) (HEK-293T [5]; 24 h, replicate 1): 71% and 82%
Population Normal (%) (HEK-293T [5]; 24 h, replicate 1): 80% and 86%
Population Pyknosed Nuclei (%) (HEK-293T [5]; 24 h, replicate 1): 28% and 11%
Total Cell Count (HEK-293T [5]; 24 h, replicate 1): 526 and 650
Population Apoptotic (%) (HEK-293T [5]; 24 h, replicate 2): 12% and 13%
Population Fragmented Nuclei (%) (HEK-293T [5]; 24 h, replicate 2): 11% and 31%
Population Healthy Nuclei (%) (HEK-293T [5]; 24 h, replicate 2): 79% and 66%
Population Hoechst High Intensity Objects (%) (HEK-293T [5]; 24 h, replicate 2): 11% and 4%
Population Membrane Permeable-Phenotype (%) (HEK-293T [5]; 24 h, replicate 2): 10% and 6%
Population Mitotic Cells (%) (HEK-293T [5]; 24 h, replicate 2): 87% and 86%
Population Normal (%) (HEK-293T [5]; 24 h, replicate 2): 88% and 95%
Total Cell Count (HEK-293T [5]; 24 h, replicate 2): 1133 and 2662
Population Fragmented Nuclei (%) (U2OS [6]; 12 h, replicate 1): 3%
Population Healthy Nuclei (%) (U2OS [6]; 12 h, replicate 1): 89% and 87%
Population Hoechst High Intensity Objects (%) (U2OS [6]; 12 h, replicate 1): 4% and 3%
Population Membrane Permeable-Phenotype (%) (U2OS [6]; 12 h, replicate 1): 18% and 7%
Population Mitotic Cells (%) (U2OS [6]; 12 h, replicate 1): 56% and 88%
Population Normal (%) (U2OS [6]; 12 h, replicate 1): 95% and 96%
Population Pyknosed Nuclei (%) (U2OS [6]; 12 h, replicate 1): 7% and 6%
Population Tubulin-Different-Phenotype (%) (U2OS [6]; 12 h, replicate 1): 13% and 23%
Total Cell Count (U2OS [6]; 12 h, replicate 1): 134 and 206
Population Fragmented Nuclei (%) (U2OS [6]; 12 h, replicate 2): 8% and 5%
Population Healthy Nuclei (%) (U2OS [6]; 12 h, replicate 2): 85%
Population Hoechst High Intensity Objects (%) (U2OS [6]; 12 h, replicate 2): 14% and 10%
Population Membrane Permeable-Phenotype (%) (U2OS [6]; 12 h, replicate 2): 21% and 13%
Population Mitochondria Different-Phenotype (%) (U2OS [6]; 12 h, replicate 2): 9% and 18%
Population Mitotic Cells (%) (U2OS [6]; 12 h, replicate 2): 83% and 28%
Population Normal (%) (U2OS [6]; 12 h, replicate 2): 85% and 89%
Population Pyknosed Nuclei (%) (U2OS [6]; 12 h, replicate 2): 5%
Population Tubulin-Different-Phenotype (%) (U2OS [6]; 12 h, replicate 2): 20% and 35%
Total Cell Count (U2OS [6]; 12 h, replicate 2): 147 and 107
Population Healthy Nuclei (%) (U2OS [6]; 24 h, replicate 1): 90%
Population Hoechst High Intensity Objects (%) (U2OS [6]; 24 h, replicate 1): 2%
Population Mitochondria Different-Phenotype (%) (U2OS [6]; 24 h, replicate 1): 4% and 12%
Population Normal (%) (U2OS [6]; 24 h, replicate 1): 97%
Population Pyknosed Nuclei (%) (U2OS [6]; 24 h, replicate 1): 4% and 3%
Population Tubulin-Different-Phenotype (%) (U2OS [6]; 24 h, replicate 1): 12% and 25%
Total Cell Count (U2OS [6]; 24 h, replicate 1): 190 and 236
Population Apoptotic (%) (U2OS [6]; 24 h, replicate 2): 28% and 50%
Population Fragmented Nuclei (%) (U2OS [6]; 24 h, replicate 2): 4% and 6%
Population Healthy Nuclei (%) (U2OS [6]; 24 h, replicate 2): 89%
Population Hoechst High Intensity Objects (%) (U2OS [6]; 24 h, replicate 2): 11% and 4%
Population Membrane Permeable-Phenotype (%) (U2OS [6]; 24 h, replicate 2): 20% and 11%
Population Mitochondria Different-Phenotype (%) (U2OS [6]; 24 h, replicate 2): 9% and 20%
Population Mitotic Cells (%) (U2OS [6]; 24 h, replicate 2): 71% and 50%
Population Normal (%) (U2OS [6]; 24 h, replicate 2): 88% and 95%
Population Pyknosed Nuclei (%) (U2OS [6]; 24 h, replicate 2): 5%
Population Tubulin-Different-Phenotype (%) (U2OS [6]; 24 h, replicate 2): 20% and 36%
Total Cell Count (U2OS [6]; 24 h, replicate 2): 188 and 114
